# The source made the active and inactive calls. The rule behind the calls is not given here.
# How the values were obtained:
# [1] = Fraction unbound in human plasma at 20 uM after 18 hrs by equilibrium dialysis method; format: ADME, cell-free
# [2] = test system: Mycolicibacterium smegmatis; test: Binding affinity to Mycobacterium smegmatis recombinant DprE1 assessed as residence time
# In short: (§1)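 Progress curves (fluorescence vs time) recorded at several inhibitor concentrations with 75 nM Msm DprE1 in the FAD/HRP/Amplex Red coupled assay, pH 8.5, 25 °C. A single-step reversible slow-binding model was fitted globally, with vs and vi fitted per concentration and koff and Kiapp shared. Half-life and residence time were derived from koff.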
# [3] = test system: Mycobacterium tuberculosis; test: Antimycobacterial activity against Mycobacterium tuberculosis expressing GFP assessed as reduction of bacterial growth rate at 30 uM after 5 to 7 days; format: functional, organism-based
# In short: (§2)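 GFP-expressing Mtb was grown several days in a microfluidic device with 7H9 flow medium. Compound at 30 μM was then flowed in from t = 118 h to t = 284 h, then washed out. Phase and GFP time-lapse images were taken at 1 h intervals to follow growth rate, morphology and lysis of single cells and microcolonies.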
# [4] = test system: Mycobacterium tuberculosis; test: Antimycobacterial activity against Mycobacterium tuberculosis expressing GFP assessed as change bacterial morphology at 30 uM after 5 to 7 days; format: functional, organism-based; in short: as §2
# [5] = test system: Mycolicibacterium smegmatis; test: Time dependent inhibition of Mycobacterium smegmatis recombinant DprE1 using farnesylphosphoryl-beta-D-ribofuranose as substrate assessed as conversion of amplex red to resorufin at 4.6 to 3333 nM
# In short: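 Coupled fluorescence assay at 25 °C with 75 nM recombinant Msm DprE1 (wild type or Y321H) in 50 mM glycylglycine pH 8.5, 200 mM potassium glutamate, 10 μM FAD, 0.002% Brij-35, 2% DMSO. Enzyme preincubated 30 min, then started with 300 μM FPR, HRP and 50 μM Amplex Red. Progress curves followed over 0−40 min, with background subtracted.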
# Pseudomonas aeruginosa [6] = test: Antimicrobial activity against Pseudomonas aeruginosa ARC546 at 100 uM; format: functional, organism-based
# In short: (§3)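 Nonmycobacterial panel of Candida albicans, Gram-negative and Gram-positive pathogens.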
# [7] = test system: Mycobacterium tuberculosis; test: Antimycobacterial activity against Mycobacterium tuberculosis over expressing InhA after 5 days by standard microdilution method; format: functional; conditions: 120 h
# Haemophilus influenzae [8] = test: Antimicrobial activity against Haemophilus influenzae ARC158 at 100 uM; format: functional, organism-based; in short: as §3
# Cytochrome P450 2C9 = Cytochrome P450 2C9 (Homo sapiens, UniProt P11712); test: Inhibition of CYP2C9 (unknown origin); format: ADME
# Cytochrome P450 2C9, sequence (P11712 whole entry, canonical isoform): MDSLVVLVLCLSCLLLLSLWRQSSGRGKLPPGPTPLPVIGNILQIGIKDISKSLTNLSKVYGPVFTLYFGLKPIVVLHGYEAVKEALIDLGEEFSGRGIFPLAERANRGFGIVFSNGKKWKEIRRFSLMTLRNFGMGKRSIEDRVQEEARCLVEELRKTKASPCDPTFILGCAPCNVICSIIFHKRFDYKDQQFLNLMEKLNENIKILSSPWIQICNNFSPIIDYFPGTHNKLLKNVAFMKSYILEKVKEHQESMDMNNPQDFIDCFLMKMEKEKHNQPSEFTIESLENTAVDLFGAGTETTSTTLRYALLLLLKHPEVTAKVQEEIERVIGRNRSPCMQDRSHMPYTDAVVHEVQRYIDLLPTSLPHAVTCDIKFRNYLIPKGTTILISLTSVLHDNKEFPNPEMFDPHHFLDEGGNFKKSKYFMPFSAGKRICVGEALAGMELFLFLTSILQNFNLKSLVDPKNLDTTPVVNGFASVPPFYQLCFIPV
# In short: (§4)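 CYP inhibition IC50 measured on isoforms CYP3A4, CYP2D6, CYP2C9, CYP2C19 and CYP1A2.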
# [9] = test system: Mycobacterium tuberculosis; test: Antimycobacterial activity against Mycobacterium tuberculosis over expressing TopA after 5 days by standard microdilution method; format: functional; conditions: 120 h
# [10] = test system: Mycolicibacterium smegmatis; test: Antimicrobial activity against Mycobacterium smegmatis ATCC 607 at 100 uM; format: functional, organism-based
# Streptococcus pneumoniae = test: Antimicrobial activity against Streptococcus pneumoniae ARC548 at 100 uM; format: functional, organism-based; in short: as §3
# [11] = test system: Mycolicibacterium smegmatis; test: Binding affinity to Mycobacterium smegmatis recombinant DprE1 assessed as half life; in short: as §1
# [12] = Intrinsic clearance in rat cryopreserved hepatocytes assessed per 10^6 cells at 1 uM up to 120 mins by LC-MS/MS analysis; format: ADME, cell-based, Hepatocyte; conditions: read-out: CLH
# [13] = Permeability of the compound from apical to basolateral side in human Caco2 cells; format: ADME, cell-based; conditions: Caco-2, read-out: permeability
# Escherichia coli [14] = test: Antimicrobial activity against Escherichia coli ARC524 at 100 uM; format: functional, organism-based; in short: as §3
# [15] = test system: Mycobacterium tuberculosis; test: Antimycobacterial activity against Mycobacterium tuberculosis H37Rv infected in human THP1 cells after 7 days; format: functional, organism-based; conditions: THP-1
# Pseudomonas aeruginosa [16] = test: Antimicrobial activity against Pseudomonas aeruginosa ARC545 at 100 uM; format: functional, organism-based; in short: as §3
# Cytochrome P450 2C19 = Cytochrome P450 2C19 (Homo sapiens, UniProt P33261); test: Inhibition of CYP2C19 (unknown origin); format: ADME; in short: as §4
# Cytochrome P450 2C19, sequence (P33261 whole entry): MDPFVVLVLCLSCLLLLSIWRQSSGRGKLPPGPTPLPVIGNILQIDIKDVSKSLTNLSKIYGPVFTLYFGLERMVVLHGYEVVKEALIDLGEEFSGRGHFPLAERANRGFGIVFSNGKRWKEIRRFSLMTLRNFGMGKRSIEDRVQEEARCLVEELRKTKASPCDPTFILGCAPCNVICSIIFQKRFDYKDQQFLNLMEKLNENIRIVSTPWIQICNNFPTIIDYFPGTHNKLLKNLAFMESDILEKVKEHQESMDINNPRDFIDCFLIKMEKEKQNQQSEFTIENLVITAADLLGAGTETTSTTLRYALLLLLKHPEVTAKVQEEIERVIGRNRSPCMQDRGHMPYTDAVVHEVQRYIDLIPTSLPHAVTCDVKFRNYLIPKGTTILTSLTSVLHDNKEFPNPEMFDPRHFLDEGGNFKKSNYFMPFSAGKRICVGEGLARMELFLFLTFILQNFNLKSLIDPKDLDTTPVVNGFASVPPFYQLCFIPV
# Staphylococcus aureus = test: Antimicrobial activity against Staphylococcus aureus ARC517 at 100 uM; format: functional, organism-based; in short: as §3
# [17] = test system: Mycolicibacterium smegmatis; test: Antimicrobial activity against Mycobacterium smegmatis mc2155 at 100 uM; format: functional, organism-based; conditions: str. MC2 155
# [18] = test system: Mycobacterium tuberculosis; test: Antimycobacterial activity against Mycobacterium tuberculosis over expressing DprE1 after 5 days by standard microdilution method; format: functional; conditions: 120 h
# [19] = Inhibition of Mycobacterium smegmatis DprE1 Y321H mutant using farnesylphosphoryl-beta-D-ribofuranose as substrate assessed as conversion of amplex red to resorufin after 30 mins; set-up: species or system Mycolicibacterium smegmatis
# In short: (§5)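 Recombinant M. smegmatis DprE1 (thioredoxin-6His fusion), wild type or Y321H, 75 nM. Enzyme was preincubated 30 min in FAD assay mix: 50 mM glycylglycine pH 8.5, 200 mM potassium glutamate, 10 μM FAD, 0.002% Brij-35, 2% DMSO. Reaction was started with 300 μM farnesylphosphoryl-β-D-ribofuranose, 0.01 mg/mL HRP and 50 μM amplex red at 25 °C.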
# [20] = test system: Mycobacterium tuberculosis; test: Antimycobacterial activity against Mycobacterium tuberculosis H37Rv at >MIC after 21 to 28 days; format: functional
# [21] = test system: Mycobacterium tuberculosis; test: Antimycobacterial activity against Mycobacterium tuberculosis over expressing PimA after 5 days by standard microdilution method; format: functional; conditions: 120 h
# Escherichia coli [22] = test: Antimicrobial activity against Escherichia coli ARC523 at 100 uM; format: functional, organism-based; in short: as §3
# [23] = Octanol-water partition coefficient, log D of the compound by shake-flask method; format: physicochemical
# Haemophilus influenzae [24] = test: Antimicrobial activity against Haemophilus influenzae ARC446 at 100 uM; format: functional, organism-based; in short: as §3
# Klebsiella pneumoniae = test: Antimicrobial activity against Klebsiella pneumoniae ARC1865 at 100 uM; format: functional, organism-based; in short: as §3
# [25] = Inhibition of Mycobacterium smegmatis recombinant DprE1 using farnesylphosphoryl-beta-D-ribofuranose as substrate assessed as conversion of amplex red to resorufin after 30 mins; set-up: species or system Mycolicibacterium smegmatis
# In short: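 Msm DprE1 (thioredoxin-6His fusion of Msm Rv3790) at 75 nM, preincubated 30 min with 10 μM FAD. Buffer: 50 mM glycylglycine pH 8.5, 200 mM potassium glutamate, 0.002% Brij-35, 2% DMSO, 25 °C. Started with 300 μM farnesylphosphoryl-β-D-ribofuranose, 0.01 mg/mL HRP and 50 μM Amplex Red.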
# [26] = test system: Mycobacterium tuberculosis; test: Antimycobacterial activity against Mycobacterium tuberculosis H37Rv after 5 days by standard microdilution method; format: functional; conditions: 120 h
# Cytochrome P450 3A4 = Cytochrome P450 3A4 (Homo sapiens, UniProt P08684); test: Inhibition of CYP3A4 (unknown origin); format: ADME; in short: as §4
# Cytochrome P450 3A4, sequence (P08684 whole entry): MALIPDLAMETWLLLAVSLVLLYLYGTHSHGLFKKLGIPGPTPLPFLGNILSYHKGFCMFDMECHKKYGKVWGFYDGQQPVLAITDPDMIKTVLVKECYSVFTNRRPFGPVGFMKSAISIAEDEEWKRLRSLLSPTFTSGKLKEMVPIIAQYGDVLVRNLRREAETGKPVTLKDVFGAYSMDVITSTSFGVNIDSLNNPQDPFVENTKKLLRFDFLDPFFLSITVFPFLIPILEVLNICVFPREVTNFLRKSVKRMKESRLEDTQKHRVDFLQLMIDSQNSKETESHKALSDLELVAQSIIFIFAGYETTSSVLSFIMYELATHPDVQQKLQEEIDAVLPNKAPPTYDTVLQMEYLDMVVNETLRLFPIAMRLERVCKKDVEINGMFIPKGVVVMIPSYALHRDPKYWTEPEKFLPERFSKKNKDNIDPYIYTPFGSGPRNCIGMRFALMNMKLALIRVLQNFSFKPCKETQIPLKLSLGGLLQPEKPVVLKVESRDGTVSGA
# [27] = Solubility of the compound in 0.1 M phosphate buffer at pH 7.4 after 24 hrs by UV and MS analysis; format: physicochemical
# [28] = test system: Mycolicibacterium smegmatis; test: Binding affinity to Mycobacterium smegmatis recombinant DprE1 assessed as dissociation constant; in short: as §1
# [29] = Intrinsic clearance in human liver microsomes at 1 uM up to 30 mins by LC-MS/MS analysis; format: ADME; conditions: read-out: CLH
# [30] = Cytotoxicity against human A549 cells after 72 hrs by resazurin based fluorescence assay; format: cell-based; conditions: read-out: MIC
# In short: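 Cytotoxicity read as MMIC, the MIC on the A549 cell line.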
# [31] = test system: Mycobacterium tuberculosis; test: Antimycobacterial activity against Mycobacterium tuberculosis H37Rv under hypoxic condition after 6 days by resazurin assay; format: functional; conditions: 144 h
# Cytochrome P450 1A2 = biological target: T1, Cytochrome P450 1A2 (Homo sapiens, UniProt P05177); test: Inhibition of CYP1A2 (unknown origin); format: ADME; in short: as §4
# T1 sequence (P05177 whole entry): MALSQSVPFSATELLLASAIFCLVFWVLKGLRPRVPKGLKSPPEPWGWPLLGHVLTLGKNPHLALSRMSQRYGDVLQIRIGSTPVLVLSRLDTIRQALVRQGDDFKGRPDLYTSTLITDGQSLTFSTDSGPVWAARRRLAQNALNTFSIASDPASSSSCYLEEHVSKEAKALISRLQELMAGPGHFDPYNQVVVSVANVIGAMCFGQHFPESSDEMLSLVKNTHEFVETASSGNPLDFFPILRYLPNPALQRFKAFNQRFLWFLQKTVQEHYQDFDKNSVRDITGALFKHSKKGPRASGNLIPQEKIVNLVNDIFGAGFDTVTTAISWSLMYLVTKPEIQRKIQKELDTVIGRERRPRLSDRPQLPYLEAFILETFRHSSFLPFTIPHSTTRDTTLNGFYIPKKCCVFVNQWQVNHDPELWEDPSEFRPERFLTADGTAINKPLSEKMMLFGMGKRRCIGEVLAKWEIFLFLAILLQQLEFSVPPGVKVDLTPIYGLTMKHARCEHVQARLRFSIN
# [32] = test system: Mycobacterium tuberculosis; test: Antimycobacterial activity against Mycobacterium tuberculosis expressing GFP assessed as bacterial lysis at 30 uM after 5 to 7 days measured after drug washout; format: functional, organism-based; in short: as §2
# [33] = Permeability of the compound from basolateral to apical side in human Caco2 cells; format: ADME, cell-based; conditions: Caco-2, read-out: permeability
# Cytochrome P450 2D6 = Cytochrome P450 2D6 (Homo sapiens, UniProt P10635); test: Inhibition of CYP2D6 (unknown origin); format: ADME; in short: as §4
# Cytochrome P450 2D6, sequence (P10635 whole entry): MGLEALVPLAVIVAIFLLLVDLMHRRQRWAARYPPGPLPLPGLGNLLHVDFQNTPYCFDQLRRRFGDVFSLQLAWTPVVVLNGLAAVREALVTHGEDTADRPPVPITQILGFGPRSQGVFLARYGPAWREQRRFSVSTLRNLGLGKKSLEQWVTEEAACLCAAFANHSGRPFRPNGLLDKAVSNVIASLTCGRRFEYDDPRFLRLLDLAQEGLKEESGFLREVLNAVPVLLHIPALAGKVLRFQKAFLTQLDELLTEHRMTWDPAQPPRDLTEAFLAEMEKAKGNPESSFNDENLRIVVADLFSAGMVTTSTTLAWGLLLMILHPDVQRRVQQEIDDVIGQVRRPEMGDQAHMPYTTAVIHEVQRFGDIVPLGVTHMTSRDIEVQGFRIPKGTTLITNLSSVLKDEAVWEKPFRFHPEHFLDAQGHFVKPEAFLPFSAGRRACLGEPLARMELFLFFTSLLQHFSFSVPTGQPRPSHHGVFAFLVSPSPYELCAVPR
# Candida albicans = test: Antimicrobial activity against Candida albicans ARC527 at 100 uM; format: functional, organism-based; in short: as §3
# [34] = test system: Mycolicibacterium smegmatis; test: Ratio of IC50 for Mycobacterium smegmatis DprE1 Y321H mutant to IC50 for Mycobacterium smegmatis recombinant wild type DprE1; in short: as §5
compound,measurement,setting,value
Cn1ncc(C(=O)N2CCC(Nc3cc(=O)[nH]c4ccc(F)cc34)CC2)c1Cl,"fraction unbound at 18 h, 20 µM",[1],0.4
same,TIME,[2],1.98 h
same,Activity,[3],Active
same,Activity,[4],Active
same,inhibition,[5],Active
same,Activity,Pseudomonas aeruginosa [6],inactive
same,MIC,[7],1.6 µM
same,Activity,Haemophilus influenzae [8],inactive
same,INH,Cytochrome P450 2C9,> 30 µM
same,MIC,[9],0.8 µM
same,Activity,[10],inactive
same,Activity,Streptococcus pneumoniae,inactive
same,T1/2,[11],1.38 h
same,hepatocyte CLint at 1 µM,[12],5.6 µL/min/1e6 cells
same,Papp A→B,[13],0.6 ×10⁻⁶ cm/s
same,Activity,Escherichia coli [14],inactive
same,Activity,[15],Active
same,Activity,Pseudomonas aeruginosa [16],inactive
same,INH,Cytochrome P450 2C19,> 30 µM
same,Activity,Staphylococcus aureus,inactive
same,Activity,[17],inactive
same,MIC,[18],100 µM
same,IC50,[19],9.47 µM
same,MBC,[20],3.1 µM
same,MIC,[21],1.6 µM
same,Activity,Escherichia coli [22],inactive
same,logD,[23],2
same,Activity,Haemophilus influenzae [24],inactive
same,Activity,Klebsiella pneumoniae,inactive
same,IC50,[25],5 nM
same,MIC,[26],1.56 µM
same,INH,Cytochrome P450 3A4,> 30 µM
same,solubility at 24 h,[27],105 µM
same,Kdiss,[28],0.00012 s⁻¹
same,microsomal CLint at 1 µM,[29],< 4.8 µL/min/mg
same,MCC at 72 h,[30],> 200 µM
same,IC80,[31],> 100 µM
same,INH,Cytochrome P450 1A2,> 30 µM
same,Activity,[32],Active
same,Papp B→A,[33],13 ×10⁻⁶ cm/s
same,INH,Cytochrome P450 2D6,> 30 µM
same,Activity,Candida albicans,inactive
same,fold change (FC),[34],111

# — ChEMBL document CHEMBL3286182, “4-aminoquinolone piperidine amides: noncovalent inhibitors of DprE1 with long residence time and potent antimycobacterial activity” (J Med Chem, 2014)
